# In the library only some 3.6% were active in any assay of this set; here they are far more common.
# PAFAH2 FP inh: PAFAH2 enzyme inhibitors, primary screen, biochemical, fluorescence polarization, human; recombinant PAFAH2, FP-rhodamine activity probe; inhibition, % at 3.39 µM; 0.99% of 340,000 active; AID 492956, 2010;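 active means inhibition above the mean over all tested compounds plus 3 SD, cut at about 30% in these data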;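 further: inhibitors block probe labeling of enzyme so polarization drops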
# pPAFAH FP inh: pPAFAH enzyme inhibitors, primary screen, biochemical, fluorescence polarization, human | 1.5% of 330,000 active | Platelet-activating factor acetylhydrolase (Homo sapiens), Q13093 | inhibition, % at 3.39 µM | recombinant pPAFAH, FP-rhodamine probe fluorescence polarization;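 active means inhibition above the mean inhibition across the screen plus 3 SD, cut at about 25% in these data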;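 further: inhibitors block binding of the rhodamine activity-based probe so polarization drops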
# PAFAH1B3 FP inh: PAFAH1B3 enzyme inhibitors, primary screen, biochemical, fluorescence polarization, human; Platelet-activating factor acetylhydrolase IB subunit alpha1 (Homo sapiens), Q15102; recombinant PAFAH1B3, FP-rhodamine probe; inhibition, % at 3.39 µM; 0.28% of 340,000 active; AID 492972, 2010;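 active means inhibition above the screen-wide average of all tested compounds plus 3 SD, cut at about 25% in these data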
# Target sequence (Q15102 whole entry, looked up): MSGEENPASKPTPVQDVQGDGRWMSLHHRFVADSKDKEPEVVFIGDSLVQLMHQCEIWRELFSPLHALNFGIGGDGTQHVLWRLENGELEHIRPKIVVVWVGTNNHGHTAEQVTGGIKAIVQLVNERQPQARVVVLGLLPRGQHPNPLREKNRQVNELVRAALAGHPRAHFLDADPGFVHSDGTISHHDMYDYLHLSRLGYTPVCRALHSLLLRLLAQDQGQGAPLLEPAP
# IMP-1 inh: IMP-1 metallo-beta-lactamase inhibitors, primary screen, biochemical, epi-absorbance readout, Pseudomonas aeruginosa enzyme; purified IMP-1, nitrocefin hydrolysis, epi-absorbance fluorescence; AID 1556, 2009; inhibition, % at 5.6 µM; metallo-beta-lactamase IMP-1 (Pseudomonas aeruginosa); 0.45% of 290,000 active;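 active means inhibition above the mean plus 3 SD of all compounds in the same screening run, cut at about 4.5% in these data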
#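 System: Purified IMP-1 | Read-out basis: Percent enzyme inhibition | Controls: IMP-1 with DMSO as 0%, enzyme-free DMSO as 100% | Replicates: One well per compound | Doses: 5.6 µM nominal single concentration | Detection: Epi-absorbance fluorescence, 480 nm excitation, 530 nm emission | Incubation: 25 °C, 15 min preincubation, 25 min reaction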
# VIM-2 inh: VIM-2 metallo-beta-lactamase inhibitors, primary screen, biochemical, epi-absorbance readout, Pseudomonas aeruginosa enzyme; purified VIM-2, nitrocefin hydrolysis, epi-absorbance fluorescence; inhibition, % at 5.6 µM; AID 1527, 2009; 0.89% of 290,000 active;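 active means inhibition above the mean of all tested compounds plus 3 SD, cutoff set per screening run, cut at about 7.5% in these data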;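 further: red hydrolysis product quenches plate fluorescence so inhibitors raise well fluorescence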
# PAFAH1B2 inh: PAFAH1B2 enzyme inhibitors, primary screen, biochemical, fluorescence polarization, human. 1.2% of 340,000 active. recombinant PAFAH1B2, FP-rhodamine activity probe. Platelet-activating factor acetylhydrolase IB subunit alpha2 (Homo sapiens), P68402. inhibition, % at 3.39 µM;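 active means inhibition above the mean of all tested compounds plus 3 SD, cut at about 24% in these data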
# Target sequence (P68402 whole entry, looked up): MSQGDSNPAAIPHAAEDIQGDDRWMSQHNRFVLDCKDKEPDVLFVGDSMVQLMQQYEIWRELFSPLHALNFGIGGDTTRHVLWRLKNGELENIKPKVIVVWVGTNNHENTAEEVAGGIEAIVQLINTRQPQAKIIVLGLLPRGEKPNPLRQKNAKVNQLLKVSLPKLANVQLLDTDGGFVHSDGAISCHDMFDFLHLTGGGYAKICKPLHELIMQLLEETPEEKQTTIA
# PAFAH2 FP conf: PAFAH2 enzyme inhibitors, confirmation, biochemical, fluorescence polarization, human; shares compounds with PAFAH2 FP inh; recombinant PAFAH2, FP-rhodamine activity probe; inhibition, % at 3.39 µM; 65% of 2,300 active;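 active means mean inhibition over three repeats above a set limit taken from the earlier primary screen, cut at about 30% in these data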;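 further: inhibitor blocks binding of rhodamine activity probe so polarization falls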
# Numbers stand for hits; – = inactive; · = no result given.
SMILES,PAFAH2 FP inh,pPAFAH FP inh,PAFAH1B3 FP inh,IMP-1 inh,VIM-2 inh,PAFAH1B2 inh,PAFAH2 FP conf
Cc1ccc(NC(=O)CN(C)C(=O)c2cccc(S(=O)(=O)N3CCc4ccccc43)c2)cc1,–,–,–,·,·,–,·
Cc1noc(C)c1COc1ccc(C(=O)OCC(=O)Nc2cccc(S(=O)(=O)N3CCOCC3)c2)cc1,72,–,–,–,–,–,65
Cc1cc(C(=O)N/N=C/c2cccc3ccccc23)c(C)o1,–,–,–,–,–,–,·
Cc1ccc(NC(=O)COC(=O)Cn2cnc3ccccc32)cc1S(=O)(=O)N(C)C,–,–,–,–,–,–,·
COc1ccc(-n2ccnc(SCC(=O)NC3CCCCC3)c2=O)cc1,–,–,–,–,–,–,·
O=C(COC(=O)c1ccc2ncsc2c1)Nc1ccccc1Br,63,–,–,·,·,–,43
Cc1ccsc1C(=O)OCC(=O)NCc1ccc(Cl)cc1,39,–,–,·,·,–,40
O=C(COC(=O)c1ccc(O)cc1)Nc1ccc2c(c1)OCCO2,78,–,–,·,·,–,69
CCN(CC)c1ccc(S(=O)(=O)N2CCOCC2)cc1NC(=O)COC(=O)/C=C/c1ccccc1,57,·,–,·,·,–,42
C#CCOc1ccccc1/C=N/NC(=O)c1ccccc1OCc1ccccc1,–,–,–,–,–,–,·
Cc1ccc2nc(-c3ccccc3C)oc(=O)c2c1,65,–,–,–,–,–,45
O=C(COC(=O)c1cccs1)Nc1ccc(Cl)cn1,67,–,–,·,·,–,73
CN(C)S(=O)(=O)c1cccc(C(=O)Nc2n[nH]c(C(F)(F)F)n2)c1,–,–,–,–,–,–,·
O=C(COC(=O)c1ccc(O)cc1)Nc1cc(C(F)(F)F)ccc1Cl,55,–,–,–,–,–,40
Nn1c(-c2ccco2)n[nH]c1=S,–,–,–,–,–,–,·
CC(=O)Nc1ccc(C(=O)OCC(=O)NCc2ccc(Cl)cc2)cc1,·,–,·,–,–,·,·
O=C(OCc1nnc(-c2ccccc2)o1)c1cccc(S(=O)(=O)N2CCOCC2)c1,57,–,–,·,·,–,40
CSCC[C@H](NC(=O)Nc1ccc(Oc2ccccc2)cc1)C(=O)O,38,–,–,–,–,–,–
CC(=O)c1cccc(NC(=O)COC(=O)c2ccc3c(c2)OCCO3)c1,84,–,–,–,–,–,71
CSCc1c(C(=O)OCC(=O)NC2CCCCC2)oc2ccccc12,57,–,–,·,·,–,60
O=C(Oc1nsnc1N1CCOCC1)c1ccccc1,–,–,–,–,–,–,·
COc1ccc(/C=C/C(=O)OCC(=O)NC2CCCCCCC2)cc1,86,–,–,·,·,–,83
CCCC(C(=O)Nc1cc(S(=O)(=O)N2CCOCC2)ccc1OC)c1ccccc1 (configuration not stated),–,–,–,–,–,–,·
O=S(=O)(c1ccc(-c2csc(Nc3ccc(Br)cc3)n2)cc1)N1CCCC1,30.3,–,–,–,–,–,–
O=C1OC(C(=O)NCc2ccccc2)Cc2ccccc21 (configuration not stated),35,–,–,–,–,–,–
SMILES,PAFAH2 FP inh,pPAFAH FP inh,PAFAH1B3 FP inh,IMP-1 inh,VIM-2 inh,PAFAH1B2 inh,PAFAH2 FP conf
O=C(N/N=C1/C(=O)c2cccc3cccc1c23)c1ccc(Cl)cc1,56.4,–,–,–,–,–,34.7
COc1ccc(N2C(=NC(=O)CC3CCCCC3)SC3CS(=O)(=O)CC32)cc1 (configuration not stated),–,–,–,–,–,–,·
CC(C(=O)N1CCc2ccccc21)N1CCN(c2cccc(C(F)(F)F)c2)CC1 (configuration not stated),–,–,–,–,–,–,·
CC(=O)Nc1ccc(C(=O)OCC(=O)NCc2cccs2)cc1,72,–,–,·,·,–,38
O=C(COC(=O)c1ccc([N+](=O)[O-])o1)NC1CCCCC1,–,–,–,·,·,–,·
NC(=O)c1ccc(NC(=O)COC(=O)c2ccc3c(c2)OCO3)cc1,–,–,–,·,·,–,·
Cc1ccc(NC(=O)COC(=O)c2c[nH]c3ccccc23)cc1C,71,–,–,·,·,–,71
COc1ccc(C(=O)NCC(=O)OCC(=O)Nc2ccc(C)c(S(=O)(=O)N(C)C)c2)cc1OC,41,–,–,–,–,–,–
CC1(C)CC(=O)c2cc3c(nc2C1)CC(C)(C)CC3=O,50,–,–,–,–,–,34
O=C(O)c1ccccc1C(=O)Nc1ccc(S(=O)(=O)Nc2ccc(F)cc2)cc1,–,–,–,–,–,–,·
CC(=NO)c1ccc2c(c1)C(=NO)c1ccccc1-2,–,·,–,·,·,–,·
COC(=O)c1cccc(NC(=O)c2cnn(C)c2)c1,–,–,–,·,·,–,·
CCNc1ccc(C(=O)OCC(=O)NC(C)c2ccccc2)cc1[N+](=O)[O-] (configuration not stated),83,–,–,–,–,–,73
CCN1C(=O)[C@H]2[C@@H](c3ccc(-c4ccc(OC)cc4)cc3)N[C@@](C)(C(=O)OC)[C@H]2C1=O,–,–,–,·,·,–,·
CC1CN(S(=O)(=O)c2cccc(C(=O)OCc3cc(=O)oc4cc(O)ccc34)c2)CC(C)O1 (configuration not stated),–,–,–,–,–,–,·
CC(NC(=O)COC(=O)c1cc(Cl)nc(Cl)c1)c1ccccc1 (configuration not stated),–,–,–,–,–,–,·
COc1cc(OC)c(NS(=O)(=O)c2cc(C(=O)OCC(=O)NCC3CCCO3)ccc2OC)cc1Cl (configuration not stated),71,–,–,–,–,–,52
O=C(O)C(Cc1ccccc1)n1cccc1 (configuration not stated),–,–,–,–,–,–,·
O=C(COC(=O)c1c[nH]c2ccccc12)NC1CCCC1,72,–,–,·,·,–,68
CC(C)c1ccccc1OCC(=O)Nc1ccc2[nH]ncc2c1,–,–,–,–,–,–,·
COc1ccc(Br)c(C(=O)OCC(=O)NC2CCCCCC2)c1,77,–,–,·,·,–,60
CN(C)c1ccc2c3c(cccc13)C(=O)N(c1ccccc1)C2=O,·,–,·,–,–,·,·
COc1ccc(NC(=O)COC(=O)c2cc3c(s2)CCC3)cc1,77,–,–,·,·,–,82
Cc1ccc(C(=O)NCCCc2ccccc2)c(Cl)c1,–,–,–,–,–,–,·
